Source: PubChem
The list is not random: actives were taken first. Their share in the collection is about 3.8%.
KCNK9 inh: KCNK9 potassium channel inhibitors, primary screen, HEK293 cells, thallium flux; Potassium channel subfamily K member 9 (Homo sapiens), Q9NPC2; FluxOR thallium flux fluorescence; hits give low values; B-score at 10 µM; actives 1.2% (n = 310,000);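 active = ratio B-score over 3 SD below the library mean, with starting fluorescence within 5 SD of its mean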;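 note: negative B-score means less thallium flux so channel inhibition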
Kir21 block: inhibitors of mouse Kir2.1 inward-rectifier potassium channel; Inward rectifier potassium channel 2 (Mus musculus), P35561; HEK293-Kir2.1, FluxOR thallium flux fluorescence; hits give low values; B-score at 10 µM; actives 0.85% (n = 310,000); AID 1672, 2009;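 active = fluorescence ratio B-score at or below minus 3 SD of library scores, with starting-brightness B-score within 2 SD, cut at about -4.2 in these data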;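 note: channel flux triggered by added potassium and thallium sulfate stimulus; B-score of peak minus minimum fluorescence over baseline after thallium stimulus; more negative B-score means stronger Kir2.1 block with less thallium influx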
KCNQ1 block: inhibitors of human KCNQ1 channel, primary screen, cell-based, thallium flux, high-throughput | Potassium voltage-gated channel subfamily KQT member 1 (Homo sapiens), P51787 | actives 1.3% (n = 310,000) | CHO-K1 KCNQ1, FluxOR thallium flux fluorescence; hits give high values | B-score at 10 µM;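 active = compounds whose thallium flux B-score, printed positive for inhibition, exceeds three library SD while starting fluorescence stays within three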;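 note: channel opened by potassium depolarization with thallium stimulus after 20 min compound exposure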
hERG protect: hERG rescue from dofetilide block, primary screen, cell-based, CHO-hERG, FluxOR thallium flux, dofetilide IC70; Voltage-gated inwardly rectifying potassium channel KCNH2 (Homo sapiens), Q12809; dofetilide IC70 present; activation (rescue from dofetilide block), less the hit threshold, % at 10 µM; actives 0.51% (n = 310,000); AID 1511, 2009;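 active = activation above the mean of controls blocked by dofetilide plus 5 SD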;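 note: thallium influx through hERG after potassium depolarization seen as dye fluorescence rise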
KCNQ1 pot: potentiators or activators of KCNQ1 channel, primary screen, cell-based, thallium flux, high-throughput; CHO-K1 KCNQ1, thallium flux FluxOR fluorescence; hits give high values; Potassium voltage-gated channel subfamily KQT member 1 (Homo sapiens), P51787; B-score at 10 µM; AID 2648, 2010; actives 0.35% (n = 310,000);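 active = fluorescence ratio B-score, a plate-corrected score, at least three library SD, with initial intensity B-score within 5 SD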
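Assay system: stable KCNQ1 CHO-K1 line; medium: assay buffer, equal DMSO in all wells; timing: 90 min dye loading and 20 min compound exposure, both at room temperature; technique: kinetic FluxOR thallium fluorescence, 10-s 1-Hz baseline, 110-s post-stimulus read; read-out basis: B score of baseline-normalized fluorescence ratio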
KCNK3 block: human KCNK3 channel inhibitors, primary screen, CHO cells, FluxOR thallium flux, B-score. B-score at 10 µM. Potassium channel subfamily K member 3 (Homo sapiens), O14649. AID 602410, 2012. actives 0.84% (n = 340,000). FluxOR fluorescence; hits give low values;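 active = B-score under library mean minus 4 SD, starting fluorescence ratio at most library mean plus 5 SD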;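 note: more negative B-score means stronger inhibition of thallium flux through KCNK3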
Target sequence (O14649 whole entry, looked up): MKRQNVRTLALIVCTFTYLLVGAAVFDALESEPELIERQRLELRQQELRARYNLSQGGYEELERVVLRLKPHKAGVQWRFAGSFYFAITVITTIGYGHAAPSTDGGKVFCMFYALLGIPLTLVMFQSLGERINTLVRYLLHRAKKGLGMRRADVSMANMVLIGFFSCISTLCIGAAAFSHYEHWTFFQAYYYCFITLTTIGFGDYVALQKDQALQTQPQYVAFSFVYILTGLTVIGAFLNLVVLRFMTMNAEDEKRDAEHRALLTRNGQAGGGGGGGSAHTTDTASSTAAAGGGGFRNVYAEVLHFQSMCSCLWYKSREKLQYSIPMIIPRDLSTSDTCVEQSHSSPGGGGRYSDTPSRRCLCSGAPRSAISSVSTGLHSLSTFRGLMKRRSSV
KCNK9 inh conf: KCNK9 potassium channel inhibitors, confirmation, HEK293 cells, thallium flux, duplicate. shares compounds with KCNK9 inh. FluxOR thallium flux fluorescence. inhibition, % at 10 µM. actives 43% (n = 4,900). AID 492992, 2010;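 active = thallium signal inhibited by more than 5 SD of the compound-free buffer control wells, on both duplicate plates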;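 note: 0% = assay buffer control wells without compound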
Kir21 sel: mouse Kir2.1 channel inhibition, confirmation, selectivity assay for KCNK9 modulator project, cell-based, HEK293, thallium flux | shares compounds with KCNK9 inh | Kir2.1 cells, FluxOR thallium flux fluorescence | inhibition, % at 10 µM | actives 4% (n = 4,900);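 active = thallium signal drop more than 5 SD beyond the mean of the no-compound control wells, seen in both duplicate plates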;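 note: signal is fluorescence rise after thallium addition divided by baseline fluorescence; plate controls were assay buffer only for no effect and full block by chlorpromazine control for full effect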
HEK293 Tl ctr: thallium flux in non-induced HEK293 cells, confirmation, counter-screen for KCNK9 inhibitor project, cell-based, second counter screen, non-induced KCNK9-HEK293; inhibition, % at 10 µM; shares compounds with KCNK9 inh; actives 40% (n = 4,900); FluxOR thallium flux;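 active = thallium signal drop beyond 5 SD of the untreated control mean, on both duplicate plates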;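 note: plate controls were buffer only IC0 wells for no effect and SID17386958 at its maximal inhibitory level for full effect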
KCNK3 confirm: retest of human KCNK3 channel inhibitors, confirmation, CHO cells, FluxOR thallium flux, triplicate | AID 651638, 2012 | ratio percent of control, % at 10 µM | actives 99% (n = 2,400) | FluxOR fluorescence; 0% buffer, 100% carvedilol maximal block | shares compounds with KCNK3 block;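 active = ratio percent of control, averaged over triplicates, above buffer control mean plus 5 SD, cut at about 64% in these data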;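 note: ratio is the fluorescence rise from min to max over baseline after thallium stimulus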
KCNK3 noninduced: thallium flux inhibition in non-induced cells, primary screen, counter-screen for KCNK3 inhibitor project, cell-based, non-induced KCNK3 line, FluxOR thallium, triplicate; shares compounds with KCNK3 block; non-induced KCNK3 parental cells; hits give low values; thallium flux ratio (lower = more inhibition) at 10 µM; actives 40% (n = 2,400); AID 651747, 2012;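 active = thallium flux ratio, averaged over three wells, more than 5 SD below the buffer control mean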;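 note: host cells are CHO cells without KCNK3 induction; ratio is peak minus trough fluorescence over baseline then normalized to buffer controls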
* marks the source's active call; other numbers are inactive results; i = inactive; . = no result shown; ! = not active in a repeat.

SMILES | KCNK9 inh | Kir21 block | KCNQ1 block | hERG protect | KCNQ1 pot | KCNK3 block | KCNK9 inh conf | Kir21 sel | HEK293 Tl ctr | KCNK3 confirm | KCNK3 noninduced
Cc1ccc(Nc2nc(CSc3nnnn3-c3ccccc3)cs2)cc1 | -11* | 0.33 | i | -4 | i | i | 47%* | i | 35%* | 100* | i
O=C(O)c1ccc(CSc2nc3ccccc3c(=O)n2-c2ccccc2)cc1 | i | 0.57 | i | -4 | i | i | . | . | . | . | .
O=C(NCc1ccccc1Cl)C1CCC(=O)N(CC2CCCCC2)C1 (stereo not drawn) | i | -0.07 | i | -11 | i | i | . | . | . | . | .
CC(=O)N1CCc2cc(S(=O)(=O)NCCCN3CCC(C)CC3)ccc21 | i | 1 | i | -9 | i | i | . | . | . | . | .
COc1ccc(NC(=O)Nc2ccc3c(c2)CC(=O)N([C@H](C)CO)C[C@H](C)[C@H](CN(C)Cc2ccc(C(=O)O)cc2)O3)cc1 | . | . | . | . | . | i | . | . | . | . | .
CCc1cc(C(=O)N(Cc2ccccc2)c2c(N)n(CCOC)c(=O)[nH]c2=O)sc1C | i | -0.5 | i | -14 | i | i | . | . | . | . | .
Cc1cc(C)cc(NC(=O)c2ccc(Cn3nc(C)c(Cl)c3C)o2)c1 | -10* | 0.55 | i | -13 | i | -9.4* | i | i | i | 137* | 0.12*
COC(=O)c1cc(-c2cc(OC)ccc2OC)nc2c1c(=O)n(C)c(=O)n2Cc1ccccc1 | i | 0.78 | i | -10 | i | -11* | i | i | i | 101* | i
c1ccc(-n2nnnc2SCCCSc2nc3ccccc3s2)cc1 | -15* | -0.21 | i | -13 | i | -9.9* | 62%* | i | 46%* | 103* | i
Nc1c(Cl)cc(N=Nc2ccccc2)cc1Cl | . | . | . | . | . | i | . | . | . | . | .
CCOC(=O)N1CCN(Cc2ccc(OCC(O)CN3CCCCC3)cc2)CC1 (stereo not drawn) | i | 0.5 | i | -7 | i | i | . | . | . | . | .
CN(C)S(=O)(=O)N1CCCC(C(=O)c2ccc(-c3ccccc3)c(F)c2)C1 (stereo not drawn) | -8.4* | 0.16 | i | -59 | i | -11* | 30%* | i | 45%* | 119* | i
CC1CCN(C(=O)N2c3ccccc3Sc3ccccc32)CC1 | -9.3* | -0.01 | 11* | -18 | i | -11* | 58%* | i | 46%* | 113* | 0.13*
C[C@H](NC(=O)c1ccccc1Cl)C(=O)OC(C(=O)Nc1cc(C(F)(F)F)ccc1Cl)c1ccccc1 (stereo partly drawn) | -18* | 0.44 | i | -3 | i | -11* | 68%* | i | 40%* | 108* | i
COc1cccc(S(=O)(=O)N2CCN(Cc3ccc4c(c3)OCO4)CC2)c1 | i | -1.6 | i | -9 | i | i | i | i | i | . | .
Cc1ccc(NC(=O)c2cc(C)n(-c3ccccc3)c2C)cc1 | i | 0.22 | i | -13 | i | i | i | i | i | . | .
Cc1ccccc1CN1CCN(Cc2ccccc2C(F)(F)F)CC1 | i | -0.23 | i | -14 | i | i | i | i | i | . | .
Clc1ccc(CSc2snnc2-c2ccccc2)cc1 | -8.6* | -0.49 | i | -3 | i | -12* | 30%* | i | 45%* | 96* | i
Cc1ccc(NC(=O)COC(=O)c2cc(=O)c3ccccc3o2)cc1F | . | . | . | . | . | i | . | . | . | . | .
CCOC(=O)c1c(-c2ccc(C)o2)csc1NC(=O)CSc1ncn[nH]1 | i | -2.2 | i | -12 | i | i | . | . | . | . | .
Cc1cc(NC(=O)NC(=O)c2ccccc2NC(=O)CN)ccc1Oc1ncc(Br)cn1 | . | . | . | . | . | i | . | . | . | . | .
CCOC(=O)C(C)Sc1nc2c(c(-c3cccs3)c1C#N)CCC2 (stereo not drawn) | i | 0.34 | i | 1 | i | i | i | i | i | . | .
CN(CC(=O)NC(=O)NCc1ccccc1)Cc1ccc(Cl)c(Cl)c1 | i | -0.02 | i | -9 | i | i | i | i | i | . | .
COC(=O)c1c(C(=O)OC)c(-c2ccc(Cl)c(Cl)c2)n2c1CCC2 | -8.2* | 0.01 | i | -6 | i | i | 32%* | i | 32%* | 92* | i
O=C(c1ccc(COc2ccccc2Cl)o1)N1CCN(Cc2ccc3c(c2)OCO3)CC1 | -12* | -0.63 | i | -12 | i | -11*! | 47%* | i | 25%* | 123* | i
CC1(C)CC(=O)C2=C(C1)N=C1c3ccccc3C(=O)C1C2c1ccc(Cl)cc1 (stereo not drawn) | -12* | -0.01 | i | -11 | i | -15* | 55%* | i | 40%* | 122* | 0.14*
c1ccc(CN2c3ccccc3-c3nc4ccccc4n3C2c2ccccn2)cc1 (stereo not drawn) | -14* | -0.37 | i | -30 | i | -10* | 66%* | i | 40%* | 123* | i
CCN(CC)C(=O)Oc1ccc2oc(=O)cc(-c3cc4cccc(OC)c4o3)c2c1 | -18* | 0.03 | i | -17 | i | -10* | 80%* | i | 34%* | 104* | i
CCOc1ccccc1NC(=O)c1ccc2ccccc2c1 | -11* | 0.52 | i | -8 | i | -9.7* | 64%* | i | 32%* | 113* | i
